Measured values as given in ChEMBL document CHEMBL4732167, “Structure based design, synthesis, and biological evaluation of imidazole derivatives targeting dihydropteroate synthase enzyme” (Bioorg Med Chem Lett, 2021).
≈ marks a conversion by molar mass, not a printed value.

What was measured:
Plasmodium falciparum = assay: Antimalarial activity against Plasmodium falciparum assessed as parasite growth inhibition; format: functional, organism-based
Staphylococcus aureus [1] = assay: Antibacterial activity against Staphylococcus aureus MTCC 96 assessed as bacterial growth inhibition; format: functional
Escherichia coli = assay: Antibacterial activity against Escherichia coli MTCC 443 assessed as bacterial growth inhibition; format: functional
Streptococcus pyogenes = assay: Antibacterial activity against Streptococcus pyogenes MTCC 442 assessed as bacterial growth inhibition; format: functional
[2] = test system: Mycobacterium tuberculosis; assay: Antibacterial activity against Mycobacterium tuberculosis H37Rv assessed as bacterial growth inhibition; format: functional
Pseudomonas aeruginosa = assay: Antibacterial activity against Pseudomonas aeruginosa MTCC 1688 assessed as bacterial growth inhibition; format: functional
Aspergillus niger = assay: Antifungal activity against Aspergillus niger MTCC 282 assessed as fungal growth inhibition; format: functional
Candida albicans = assay: Antifungal activity against Candida albicans MTCC 227 assessed as fungal growth inhibition; format: functional
Aspergillus clavatus = assay: Antifungal activity against Aspergillus clavatus MTCC 1323 assessed as fungal growth inhibition; format: functional
Bacteria = assay: Antibacterial activity against ESBL-producing bacteria assessed as bacterial growth inhibition; format: functional
Procedure, shortened: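 Values are minimum inhibitory concentrations (MIC) in µg/mL, determined at an outside microbiology laboratory.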

[3] = Antioxidant activity assessed as DPPH radical scavenging activity at 25 ug/ml (reference value: 22 to 40.2 %); format: functional; conditions: dose 25.0 µg/ml
Procedure, shortened: (§1)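 DPPH radical scavenging was measured at 0, 25, 50, 75 and 100 µg/ml of each compound. Ascorbic acid was the reference.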

[4] = Antioxidant activity assessed as DPPH radical scavenging activity at 50 ug/ml (reference value: 22 to 40.2 %); format: functional; conditions: dose 50.0 µg/ml; procedure, shortened: as §1
[5] = Antioxidant activity assessed as DPPH radical scavenging activity at 75 ug/ml (reference value: 22 to 40.2 %); format: functional; conditions: dose 75.0 µg/ml; procedure, shortened: as §1
[6] = Antioxidant activity assessed as DPPH radical scavenging activity at 100 ug/ml (reference value: 22 to 40.2 %); format: functional; conditions: dose 100.0 µg/ml; procedure, shortened: as §1
[7] = Antioxidant activity assessed as nitric oxide radical scavenging activity at 25 ug/ml (reference value: 25.8 to 41.6 %); format: functional; conditions: dose 25.0 µg/ml
Procedure, shortened: (§2)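 Nitric oxide radical scavenging was tested at 0, 25, 50, 75 and 100 µg/ml of compound.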

[8] = Antioxidant activity assessed as nitric oxide radical scavenging activity at 50 ug/ml (reference value: 25.8 to 41.6 %); format: functional; conditions: dose 50.0 µg/ml; procedure, shortened: as §2
[9] = Antioxidant activity assessed as nitric oxide radical scavenging activity at 75 ug/ml (reference value: 25.8 to 41.6 %); format: functional; conditions: dose 75.0 µg/ml; procedure, shortened: as §2
[10] = Antioxidant activity assessed as nitric oxide radical scavenging activity at 100 ug/ml (reference value: 25.8 to 41.6 %); format: functional; conditions: dose 100.0 µg/ml; procedure, shortened: as §2
[11] = Antioxidant activity assessed as hydrogen peroxide radical scavenging activity at 25 ug/ml (reference value: 23.6 to 43.1 %); format: functional; conditions: dose 25.0 µg/ml
Procedure, shortened: (§3)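 Hydrogen peroxide scavenging was measured across a compound series of 0, 25, 50, 75 and 100 µg/ml.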

[12] = Antioxidant activity assessed as hydrogen peroxide radical scavenging activity at 50 ug/ml (reference value: 23.6 to 43.1 %); format: functional; conditions: dose 50.0 µg/ml; procedure, shortened: as §3
[13] = Antioxidant activity assessed as hydrogen peroxide radical scavenging activity at 75 ug/ml (reference value: 23.6 to 43.1 %); format: functional; conditions: dose 75.0 µg/ml; procedure, shortened: as §3
[14] = Antioxidant activity assessed as hydrogen peroxide radical scavenging activity at 100 ug/ml (reference value: 23.6 to 43.1 %); format: functional; conditions: dose 100.0 µg/ml; procedure, shortened: as §3
Enterococcus = assay: Antibacterial activity against vancomycin-resistant Enterococcus assessed as inhibition of bacterial growth; format: functional
Procedure, shortened: (§4)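 Growth inhibition of the drug-resistant strain was read out as the minimum inhibitory concentration (MIC), reported in µg/mL. The same protocol was also run on an ESBL strain.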

Staphylococcus aureus [15] = assay: Antibacterial activity against methicillin-resistant Staphylococcus aureus assessed as inhibition of bacterial growth; format: functional; procedure, shortened: as §4

Compound | IC50 (Plasmodium falciparum) [µg/mL] | MIC (Staphylococcus aureus [1]) [µg/mL] | MIC (Escherichia coli) [µg/mL] | MIC (Streptococcus pyogenes) [µg/mL] | MIC [2] [µg/mL] | MIC (Pseudomonas aeruginosa) [µg/mL] | MFC (Aspergillus niger) [µg/mL] | MFC (Candida albicans) [µg/mL] | MFC (Aspergillus clavatus) [µg/mL] | MIC (Bacteria) [µg/mL] | Activity [3] [%] | Activity [4] [%] | Activity [5] [%] | Activity [6] [%] | Activity [7] [%] | Activity [8] [%] | Activity [9] [%] | Activity [10] [%] | Activity [11] [%] | Activity [12] [%] | also measured
C=C[C@H]1CN2CC[C@H]1C[C@H]2[C@H](O)c1ccnc2ccc(OC)cc12 [QUININE] | 0.268 (≈ 0.826 µM) | – | – | – | – | – | – | – | – | – | – | – | – | – | – | – | – | – | – | – | –
O=C(O)c1cn(C2CC2)c2cc(N3CCNCC3)c(F)cc2c1=O [CIPROFLOXACIN] | – | 50 (≈ 151 µM) | 25 (≈ 75.4 µM) | 50 (≈ 151 µM) | – | – | – | – | – | – | – | – | – | – | – | – | – | – | – | – | –
NNC(=O)c1ccncc1 [ISONIAZID] | – | – | – | – | 0.2 (≈ 1.46 µM) | – | – | – | – | – | – | – | – | – | – | – | – | – | – | – | –
CCn1cc(C(=O)O)c(=O)c2cc(F)c(N3CCNCC3)cc21 [NORFLOXACIN] | – | 10 (≈ 31.3 µM) | 10 (≈ 31.3 µM) | 10 (≈ 31.3 µM) | – | 10 (≈ 31.3 µM) | – | – | – | – | – | – | – | – | – | – | – | – | – | – | –
COC1=CC(=O)C[C@@H](C)[C@]12Oc1c(Cl)c(OC)cc(OC)c1C2=O [GRISEOFULVIN] | – | – | – | – | – | – | 100 (≈ 283 µM) | 500 (≈ 1420 µM) | 100 (≈ 283 µM) | – | – | – | – | – | – | – | – | – | – | – | –
NYSTATIN | – | – | – | – | – | – | 100 | 100 | 100 | – | – | – | – | – | – | – | – | – | – | – | –
CC(=O)c1c(C)nc(SCC(=O)Nc2ccc(OC(=O)c3ccc(Cl)cc3)cc2)n1-c1ccc(Cl)cc1 | 0.46 (≈ 0.83 µM) | 125 (≈ 225 µM) | 250 (≈ 451 µM) | 100 (≈ 180 µM) | – | 100 (≈ 180 µM) | > 1000 | > 1000 | > 1000 | 1000 (≈ 1800 µM) | 36.9 | 49.3 | 64.9 | 84.5 | 41.8 | 58.3 | 81.9 | 89.4 | 50.8 | 66.6 | Activity [13]: 80%; Activity [14]: 93.6%
COc1ccc(-n2c(SCC(=O)Nc3ccc(OC(=O)c4ccco4)cc3)nc(C)c2C(C)=O)cc1 | 0.78 (≈ 1.54 µM) | 250 (≈ 495 µM) | 125 (≈ 247 µM) | 125 (≈ 247 µM) | 62.5 (≈ 124 µM) | 100 (≈ 198 µM) | > 1000 | 250 (≈ 495 µM) | > 1000 | 500 (≈ 989 µM) | 32.5 | 47.1 | 66.2 | 85.2 | 37.7 | 59.3 | 78.9 | 84.5 | 59.3 | 69.9 | MIC (Enterococcus): 250 µg/mL (≈ 495 µM); MIC (Staphylococcus aureus [15]): 500 µg/mL (≈ 989 µM); Activity [13]: 81%; Activity [14]: 90%
CC(=O)c1c(C)nc(SCC(=O)Nc2ccc(OCc3ccc(Cl)cc3)cc2)n1-c1ccccc1 | 1.45 (≈ 2.87 µM) | 250 (≈ 494 µM) | 100 (≈ 198 µM) | 62.5 (≈ 124 µM) | 12.5 (≈ 24.7 µM) | 25 (≈ 49.4 µM) | 500 (≈ 988 µM) | > 1000 | 500 (≈ 988 µM) | 125 (≈ 247 µM) | 52.1 | 68.2 | 76 | 84.7 | 49.5 | 61.4 | 76.9 | 88.4 | 42.6 | 59.4 | MIC (Enterococcus): 100 µg/mL (≈ 198 µM); MIC (Staphylococcus aureus [15]): 100 µg/mL (≈ 198 µM); Activity [13]: 67.3%; Activity [14]: 79.6%
CC(=O)c1c(C)nc(SCC(=O)Nc2ccc(OCc3ccc(Cl)cc3)cc2)n1-c1ccc(Cl)cc1 | 0.56 (≈ 1.04 µM) | 100 (≈ 185 µM) | 250 (≈ 463 µM) | 100 (≈ 185 µM) | 25 (≈ 46.3 µM) | 125 (≈ 231 µM) | > 1000 | 1000 (≈ 1850 µM) | > 1000 | 500 (≈ 925 µM) | 41.2 | 51.7 | 58.6 | 85.7 | 47.3 | 64.3 | 80.6 | 88.8 | 47.8 | 59.4 | MIC (Enterococcus): 500 µg/mL (≈ 925 µM); MIC (Staphylococcus aureus [15]): 125 µg/mL (≈ 231 µM); Activity [13]: 75.2%; Activity [14]: 89.7%
COc1ccc(COc2ccc(NC(=O)CSc3nc(C)c(C(C)=O)n3-c3ccc(Br)cc3)cc2)cc1 | 1.25 (≈ 2.15 µM) | 250 (≈ 431 µM) | 125 (≈ 215 µM) | 125 (≈ 215 µM) | 250 (≈ 431 µM) | 50 (≈ 86.1 µM) | > 1000 | 500 (≈ 861 µM) | 1000 (≈ 1720 µM) | 250 (≈ 431 µM) | 34.8 | 41.3 | 59.7 | 73.2 | 51.7 | 65.4 | 75.3 | 84.3 | 47 | 60.7 | MIC (Enterococcus): 250 µg/mL (≈ 431 µM); MIC (Staphylococcus aureus [15]): 500 µg/mL (≈ 861 µM); Activity [13]: 71%; Activity [14]: 84.3%
GENTAMICIN | – | 0.25 | 0.05 | 0.5 | – | 1 | – | – | – | – | – | – | – | – | – | – | – | – | – | – | –
CC(=O)c1c(C)nc(SCC(=O)Nc2ccc(OCc3ccccc3)cc2)n1-c1ccc(F)cc1 | 0.45 (≈ 0.919 µM) | 500 (≈ 1020 µM) | 100 (≈ 204 µM) | 250 (≈ 511 µM) | 62.5 (≈ 128 µM) | 125 (≈ 255 µM) | > 1000 | 1000 (≈ 2040 µM) | > 1000 | 125 (≈ 255 µM) | 46.8 | 56.2 | 62.3 | 84.7 | 45.7 | 60.8 | 72.4 | 85.9 | 47.4 | 63.7 | MIC (Enterococcus): 250 µg/mL (≈ 511 µM); MIC (Staphylococcus aureus [15]): 1000 µg/mL (≈ 2040 µM); Activity [13]: 84%; Activity [14]: 91.8%
CC1(C)S[C@@H]2[C@H](NC(=O)[C@H](N)c3ccccc3)C(=O)N2[C@H]1C(=O)O [AMPICILLIN] | – | 250 (≈ 715 µM) | 100 (≈ 286 µM) | 100 (≈ 286 µM) | – | 100 (≈ 286 µM) | – | – | – | – | – | – | – | – | – | – | – | – | – | – | –
O=C(N[C@H](CO)[C@H](O)c1ccc([N+](=O)[O-])cc1)C(Cl)Cl [CHLORAMPHENICOL] | – | 50 (≈ 155 µM) | 50 (≈ 155 µM) | 50 (≈ 155 µM) | – | 50 (≈ 155 µM) | – | – | – | – | – | – | – | – | – | – | – | – | – | – | –
